# Assay results pooled from the literature.
# Compare with care: the assays were run in different laboratories.
# Target: Serine/threonine-protein kinase Nek5 (NEK5, Homo sapiens, UniProt Q6P3R8)
# One construct used (Q6P3R8 1-708): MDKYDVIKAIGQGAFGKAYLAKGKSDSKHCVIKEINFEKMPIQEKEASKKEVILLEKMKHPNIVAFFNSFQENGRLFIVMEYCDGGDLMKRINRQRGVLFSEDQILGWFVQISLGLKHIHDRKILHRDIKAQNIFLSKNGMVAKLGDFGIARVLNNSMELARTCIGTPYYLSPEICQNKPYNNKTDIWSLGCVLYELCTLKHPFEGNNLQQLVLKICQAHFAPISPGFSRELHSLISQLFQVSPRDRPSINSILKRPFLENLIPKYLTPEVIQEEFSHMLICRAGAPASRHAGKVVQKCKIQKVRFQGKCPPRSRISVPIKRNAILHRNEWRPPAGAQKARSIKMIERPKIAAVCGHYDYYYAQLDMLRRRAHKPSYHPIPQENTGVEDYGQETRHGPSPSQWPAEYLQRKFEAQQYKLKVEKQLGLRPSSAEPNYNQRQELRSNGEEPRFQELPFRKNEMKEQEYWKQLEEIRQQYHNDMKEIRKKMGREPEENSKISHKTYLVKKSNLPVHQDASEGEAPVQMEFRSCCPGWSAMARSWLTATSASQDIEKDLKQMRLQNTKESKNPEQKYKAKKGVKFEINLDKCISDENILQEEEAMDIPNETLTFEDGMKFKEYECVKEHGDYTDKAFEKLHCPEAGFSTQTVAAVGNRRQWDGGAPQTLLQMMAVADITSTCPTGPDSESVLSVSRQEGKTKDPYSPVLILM
Compound,assay,conditions,remaining binding [%]
O=C(NCCCN1CCOCC1)c1ccc(Nc2ncc(Cl)c(-c3ccc(Cl)s3)n2)cc1,"binding, competition with immobilised ligand",1 µM,0
CCN1CCN(Cc2ccc(C(=O)Nc3ccc(C)c(Oc4ccc5c(c4)CC(=O)N5)c3)cc2C(F)(F)F)CC1,"binding, competition with immobilised ligand",1 µM,100
CCOCCn1cc(C(=O)Nc2ccc(-n3nc(-c4cccnc4)cc3C(F)(F)F)cn2)ccc1=O,"cell-free assay, competition with immobilised ligand",1 µM,100
Cc1cnn2ncc(-c3ccnc(N(C)C)n3)c2c1,binding,1 µM,100
O=C(Nc1c[nH]nc1C(=O)NC1CCNCC1)c1cc(F)cc(F)c1,"binding, competition with immobilised ligand",1 µM,95
c1cnn2ncc(-c3ccnc(N4CCC45COC5)n3)c2c1,binding,1 µM,97
COc1cnc(Nc2cccc(S(N)(=O)=O)c2)nc1N1CCN(c2ccccc2)C(=O)C1,"binding, competition with immobilised ligand",1 µM,88
CN(c1nccc(-c2cnn3ncccc23)n1)C1CC1,binding,1 µM,100
C[C@H](NC(=O)c1cnc2n1[C@](C)(Cc1ccc(C#N)cc1)C(=O)N2c1cc(Cl)c(F)c(Cl)c1)C(=O)NC1(c2ccccn2)CC1,"cell-free assay, competition with immobilised ligand",1 µM,100
FC(F)(F)Oc1cccc(-c2cnc3ccc(-c4ccncc4)nn23)c1,"cell-free assay, competition with immobilised ligand",5 µM,74
Cn1nc(C(F)(F)F)cc1-c1cnc(N2CCc3cc(S(=O)(=O)Nc4c(F)cc(Cl)cc4F)cc(N4CCCC4=O)c32)nc1,"cell-free assay, competition with immobilised ligand",1 µM,86
CN(C)c1ncc(F)c(-c2cnn3ncccc23)n1,binding,1 µM,88
C[C@@H](c1ccc(-n2cnc3c(N)ncnc32)cc1)N1CCc2nn(C)c(Cc3ccccc3)c2C1=O,"binding, competition with immobilised ligand",0.1 µM,92
Cc1noc([C@H]2C[C@@H](c3ccc(C(F)(F)F)cc3)CN(C(=O)N3CCS(=O)(=O)C3)C2)n1,"cell-free assay, competition with immobilised ligand",1 µM,100
N[C@H]1CCN(c2nccc(-c3cnn4ncccc34)n2)C1,binding,1 µM,87
O=C(c1ccc(Nc2ncc(Cl)c(-c3cc4ccccc4s3)n2)cc1)N1CCC(N2CCCC2)CC1,"binding, competition with immobilised ligand",1 µM,0
C[C@@H](c1cccc(C#N)c1)n1cc(Cl)cc(C(N)=O)c1=N,"cell-free assay, competition with immobilised ligand",1 µM,100
O=C(c1ccc(Nc2ncc(Cl)c(-c3ccc(Cl)s3)n2)cc1)N1CCC(N2CCCC2)CC1,"binding, competition with immobilised ligand",1 µM,0
C[C@H]1CCN(c2nccc(-c3cnn4ncccc34)n2)C1,binding,1 µM,90
FC(F)(F)c1ccc2c(c1)nc(-c1cccnc1)n2C1CC1,"cell-free assay, competition with immobilised ligand",1 µM,100
c1cncc(-c2cccc(Nc3nccc(NC4CCCCC4)n3)c2)c1,"binding, competition with immobilised ligand",10 µM,49
